Measurements published in ChEMBL document CHEMBL5058577, “EUbOPEN Chemogenomics Library 2 (Multiplex)” (2022).

Test system: HEK-293T
Assay: Multiplex assay against HEK293T
Type: toxicity, cell-based
Settings: human
Procedure, shortened: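 Live cells carried four stains from seeding: Hoechst33342, BioTracker Green Microtubule Cytoskeleton Dye, MitoTracker Red and Annexin V Alexa Fluor 680. They were imaged on a CQ1 microscope at 37°C and 5% CO2 after compound addition. Using CellPathfinder machine-learning gating, cells were split into Hoechst high-intensity objects or normal cells, normal cells into healthy, pyknosed or fragmented nuclei, and pyknosed cells into mitotic or apoptotic; tubulin, mitochondrial-mass and membrane-permeability phenotypes are per cents of healthy-nucleus cells.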

[1] = 12 h, 1 µM, compound concentration 1 uM, replicate 1
[2] = 12 h, 1 µM, compound concentration 1 uM, replicate 2
[3] = 12 h, 10 µM, compound concentration 10 uM, replicate 1
[4] = 12 h, 10 µM, compound concentration 10 uM, replicate 2
[5] = 24 h, 1 µM, compound concentration 1 uM, replicate 1
[6] = 24 h, 1 µM, compound concentration 1 uM, replicate 2
[7] = 24 h, 10 µM, compound concentration 10 uM, replicate 1
[8] = 24 h, 10 µM, compound concentration 10 uM, replicate 2
[9] = 48 h, 1 µM, compound concentration 1 uM, replicate 1
[10] = 48 h, 1 µM, compound concentration 1 uM, replicate 2
[11] = 48 h, 10 µM, compound concentration 10 uM, replicate 1
[12] = 48 h, 10 µM, compound concentration 10 uM, replicate 2

SMILES: Cc1nn(C)c2nc(NNC(=O)Nc3cc(Cl)nc(Cl)c3)cc(C(C)C)c12
- Population Apoptotic (%) [1]: 27%
- Population Fragmented Nuclei (%) [1]: 5%
- Population Healthy Nuclei (%) [1]: 77%
- Population Hoechst High Intensity Objects (%) [1]: 5%
- Population Membrane Permeable-Phenotype (%) [1]: 0%
- Population Mitochondria Different-Phenotype (%) [1]: 37%
- Population Mitotic Cells (%) [1]: 72%
- Population Normal (%) [1]: 94%
- Population Pyknosed Nuclei (%) [1]: 16%
- Population Tubulin-Different-Phenotype (%) [1]: 26%
- Total Cell Count [1]: 467
- Population Apoptotic (%) [2]: 40%
- Population Healthy Nuclei (%) [2]: 81%
- Population Hoechst High Intensity Objects (%) [2]: 2%
- Population Mitochondria Different-Phenotype (%) [2]: 59%
- Population Mitotic Cells (%) [2]: 60%
- Population Normal (%) [2]: 97%
- Population Pyknosed Nuclei (%) [2]: 13%
- Population Tubulin-Different-Phenotype (%) [2]: 25%
- Total Cell Count [2]: 383
- Population Apoptotic (%) [3]: 55%
- Population Fragmented Nuclei (%) [3]: 5%
- Population Healthy Nuclei (%) [3]: 61%
- Population Hoechst High Intensity Objects (%) [3]: 12%
- Population Membrane Permeable-Phenotype (%) [3]: 1%
- Population Mitochondria Different-Phenotype (%) [3]: 79%
- Population Mitotic Cells (%) [3]: 44%
- Population Normal (%) [3]: 88%
- Population Pyknosed Nuclei (%) [3]: 32%
- Population Tubulin-Different-Phenotype (%) [3]: 80%
- Total Cell Count [3]: 300
- Population Apoptotic (%) [4]: 46%
- Population Fragmented Nuclei (%) [4]: 4%
- Population Healthy Nuclei (%) [4]: 74%
- Population Hoechst High Intensity Objects (%) [4]: 3%
- Population Mitochondria Different-Phenotype (%) [4]: 84%
- Population Mitotic Cells (%) [4]: 53%
- Population Normal (%) [4]: 96%
- Population Pyknosed Nuclei (%) [4]: 21%
- Population Tubulin-Different-Phenotype (%) [4]: 75%
- Total Cell Count [4]: 396
- Population Apoptotic (%) [5]: 31%
- Population Fragmented Nuclei (%) [5]: 9%
- Population Healthy Nuclei (%) [5]: 78%
- Population Hoechst High Intensity Objects (%) [5]: 3%
- Population Membrane Permeable-Phenotype (%) [5]: 0%
- Population Mitochondria Different-Phenotype (%) [5]: 27%
- Population Mitotic Cells (%) [5]: 68%
- Population Normal (%) [5]: 96%
- Population Pyknosed Nuclei (%) [5]: 11%
- Population Tubulin-Different-Phenotype (%) [5]: 20%
- Total Cell Count [5]: 608
- Population Fragmented Nuclei (%) [6]: 6%
- Population Healthy Nuclei (%) [6]: 82%
- Population Hoechst High Intensity Objects (%) [6]: 1%
- Population Mitochondria Different-Phenotype (%) [6]: 37%
- Population Normal (%) [6]: 98%
- Population Tubulin-Different-Phenotype (%) [6]: 19%
- Total Cell Count [6]: 512
- Population Apoptotic (%) [7]: 59%
- Population Fragmented Nuclei (%) [7]: 10%
- Population Healthy Nuclei (%) [7]: 66%
- Population Hoechst High Intensity Objects (%) [7]: 5%
- Population Membrane Permeable-Phenotype (%) [7]: 0%
- Population Mitochondria Different-Phenotype (%) [7]: 78%
- Population Mitotic Cells (%) [7]: 40%
- Population Normal (%) [7]: 94%
- Population Pyknosed Nuclei (%) [7]: 22%
- Population Tubulin-Different-Phenotype (%) [7]: 74%
- Total Cell Count [7]: 321
- Population Apoptotic (%) [8]: 55%
- Population Fragmented Nuclei (%) [8]: 5%
- Population Healthy Nuclei (%) [8]: 78%
- Population Mitochondria Different-Phenotype (%) [8]: 80%
- Population Mitotic Cells (%) [8]: 44%
- Population Normal (%) [8]: 95%
- Population Pyknosed Nuclei (%) [8]: 16%
- Population Tubulin-Different-Phenotype (%) [8]: 69%
- Total Cell Count [8]: 440
- Population Apoptotic (%) [9]: 27%
- Population Fragmented Nuclei (%) [9]: 12%
- Population Healthy Nuclei (%) [9]: 78%
- Population Hoechst High Intensity Objects (%) [9]: 3%
- Population Membrane Permeable-Phenotype (%) [9]: 1%
- Population Mitochondria Different-Phenotype (%) [9]: 17%
- Population Mitotic Cells (%) [9]: 72%
- Population Normal (%) [9]: 96%
- Population Pyknosed Nuclei (%) [9]: 9%
- Population Tubulin-Different-Phenotype (%) [9]: 16%
- Total Cell Count [9]: 912
- Population Apoptotic (%) [10]: 18%
- Population Fragmented Nuclei (%) [10]: 13%
- Population Healthy Nuclei (%) [10]: 81%
- Population Hoechst High Intensity Objects (%) [10]: 2%
- Population Mitochondria Different-Phenotype (%) [10]: 25%
- Population Mitotic Cells (%) [10]: 81%
- Population Normal (%) [10]: 97%
- Population Pyknosed Nuclei (%) [10]: 5%
- Population Tubulin-Different-Phenotype (%) [10]: 19%
- Total Cell Count [10]: 748
- Population Apoptotic (%) [11]: 62%
- Population Fragmented Nuclei (%) [11]: 9%
- Population Healthy Nuclei (%) [11]: 72%
- Population Hoechst High Intensity Objects (%) [11]: 3%
- Population Membrane Permeable-Phenotype (%) [11]: 0%
- Population Mitochondria Different-Phenotype (%) [11]: 82%
- Population Mitotic Cells (%) [11]: 37%
- Population Normal (%) [11]: 96%
- Population Pyknosed Nuclei (%) [11]: 18%
- Population Tubulin-Different-Phenotype (%) [11]: 78%
- Total Cell Count [11]: 387
- Population Apoptotic (%) [12]: 45%
- Population Healthy Nuclei (%) [12]: 79%
- Population Hoechst High Intensity Objects (%) [12]: 4%
- Population Mitochondria Different-Phenotype (%) [12]: 71%
- Population Mitotic Cells (%) [12]: 55%
- Population Normal (%) [12]: 95%
- Population Pyknosed Nuclei (%) [12]: 10%
- Population Tubulin-Different-Phenotype (%) [12]: 63%
- Total Cell Count [12]: 593

SMILES: C[C@@H]1CC(=O)Nc2cccc(-c3ccc4c(c3)c(-c3cnn(C)c3)nn4C)c2N1
- Population Apoptotic (%) [1]: 36%
- Population Fragmented Nuclei (%) [1]: 7%
- Population Healthy Nuclei (%) [1]: 76%
- Population Hoechst High Intensity Objects (%) [1]: 7%
- Population Membrane Permeable-Phenotype (%) [1]: 0%
- Population Mitochondria Different-Phenotype (%) [1]: 51%
- Population Mitotic Cells (%) [1]: 63%
- Population Normal (%) [1]: 92%
- Population Pyknosed Nuclei (%) [1]: 16%
- Population Tubulin-Different-Phenotype (%) [1]: 39%
- Total Cell Count [1]: 305
- Population Apoptotic (%) [2]: 60%
- Population Fragmented Nuclei (%) [2]: 5%
- Population Healthy Nuclei (%) [2]: 77%
- Population Mitochondria Different-Phenotype (%) [2]: 65%
- Population Mitotic Cells (%) [2]: 39%
- Population Tubulin-Different-Phenotype (%) [2]: 26%
- Total Cell Count [2]: 349
- Population Apoptotic (%) [3]: 49%
- Population Fragmented Nuclei (%) [3]: 8%
- Population Healthy Nuclei (%) [3]: 74%
- Population Hoechst High Intensity Objects (%) [3]: 5%
- Population Membrane Permeable-Phenotype (%) [3]: 0%
- Population Mitochondria Different-Phenotype (%) [3]: 72%
- Population Mitotic Cells (%) [3]: 50%
- Population Normal (%) [3]: 94%
- Population Pyknosed Nuclei (%) [3]: 17%
- Population Tubulin-Different-Phenotype (%) [3]: 62%
- Total Cell Count [3]: 384
- Population Apoptotic (%) [4]: 38%
- Population Fragmented Nuclei (%) [4]: 5%
- Population Healthy Nuclei (%) [4]: 77%
- Population Hoechst High Intensity Objects (%) [4]: 12%
- Population Mitochondria Different-Phenotype (%) [4]: 86%
- Population Mitotic Cells (%) [4]: 62%
- Population Normal (%) [4]: 87%
- Population Pyknosed Nuclei (%) [4]: 16%
- Population Tubulin-Different-Phenotype (%) [4]: 56%
- Total Cell Count [4]: 345
- Population Apoptotic (%) [5]: 38%
- Population Fragmented Nuclei (%) [5]: 10%
- Population Healthy Nuclei (%) [5]: 74%
- Population Hoechst High Intensity Objects (%) [5]: 7%
- Population Membrane Permeable-Phenotype (%) [5]: 0%
- Population Mitochondria Different-Phenotype (%) [5]: 37%
- Population Mitotic Cells (%) [5]: 61%
- Population Normal (%) [5]: 92%
- Population Pyknosed Nuclei (%) [5]: 14%
- Population Tubulin-Different-Phenotype (%) [5]: 20%
- Total Cell Count [5]: 395
- Population Apoptotic (%) [6]: 50%
- Population Fragmented Nuclei (%) [6]: 8%
- Population Healthy Nuclei (%) [6]: 79%
- Population Hoechst High Intensity Objects (%) [6]: 6%
- Population Mitochondria Different-Phenotype (%) [6]: 48%
- Population Mitotic Cells (%) [6]: 50%
- Population Normal (%) [6]: 93%
- Population Pyknosed Nuclei (%) [6]: 11%
- Population Tubulin-Different-Phenotype (%) [6]: 16%
- Total Cell Count [6]: 422
- Population Apoptotic (%) [7]: 43%
- Population Fragmented Nuclei (%) [7]: 9%
- Population Healthy Nuclei (%) [7]: 76%
- Population Hoechst High Intensity Objects (%) [7]: 2%
- Population Membrane Permeable-Phenotype (%) [7]: 0%
- Population Mitochondria Different-Phenotype (%) [7]: 62%
- Population Mitotic Cells (%) [7]: 56%
- Population Normal (%) [7]: 97%
- Population Pyknosed Nuclei (%) [7]: 13%
- Population Tubulin-Different-Phenotype (%) [7]: 37%
- Total Cell Count [7]: 472
- Population Apoptotic (%) [8]: 57%
- Population Fragmented Nuclei (%) [8]: 8%
- Population Healthy Nuclei (%) [8]: 72%
- Population Hoechst High Intensity Objects (%) [8]: 5%
- Population Mitochondria Different-Phenotype (%) [8]: 68%
- Population Mitotic Cells (%) [8]: 42%
- Population Normal (%) [8]: 94%
- Population Pyknosed Nuclei (%) [8]: 19%
- Population Tubulin-Different-Phenotype (%) [8]: 28%
- Total Cell Count [8]: 381
- Population Apoptotic (%) [9]: 33%
- Population Fragmented Nuclei (%) [9]: 11%
- Population Healthy Nuclei (%) [9]: 80%
- Population Hoechst High Intensity Objects (%) [9]: 1%
- Population Membrane Permeable-Phenotype (%) [9]: 0%
- Population Mitochondria Different-Phenotype (%) [9]: 23%
- Population Mitotic Cells (%) [9]: 66%
- Population Normal (%) [9]: 98%
- Population Pyknosed Nuclei (%) [9]: 7%
- Population Tubulin-Different-Phenotype (%) [9]: 13%
- Total Cell Count [9]: 627
- Population Apoptotic (%) [10]: 30%
- Population Fragmented Nuclei (%) [10]: 9%
- Population Healthy Nuclei (%) [10]: 81%
- Population Hoechst High Intensity Objects (%) [10]: 2%
- Population Mitochondria Different-Phenotype (%) [10]: 30%
- Population Mitotic Cells (%) [10]: 69%
- Population Normal (%) [10]: 97%
- Population Pyknosed Nuclei (%) [10]: 9%
- Total Cell Count [10]: 593
- Population Apoptotic (%) [11]: 43%
- Population Fragmented Nuclei (%) [11]: 13%
- Population Healthy Nuclei (%) [11]: 80%
- Population Hoechst High Intensity Objects (%) [11]: 4%
- Population Membrane Permeable-Phenotype (%) [11]: 0%
- Population Mitochondria Different-Phenotype (%) [11]: 44%
- Population Mitotic Cells (%) [11]: 56%
- Population Normal (%) [11]: 95%
- Population Pyknosed Nuclei (%) [11]: 6%
- Population Tubulin-Different-Phenotype (%) [11]: 16%
- Total Cell Count [11]: 636
- Population Apoptotic (%) [12]: 42%
- Population Fragmented Nuclei (%) [12]: 12%
- Population Healthy Nuclei (%) [12]: 78%
- Population Hoechst High Intensity Objects (%) [12]: 2%
- Population Mitochondria Different-Phenotype (%) [12]: 53%
- Population Mitotic Cells (%) [12]: 57%
- Population Normal (%) [12]: 97%
- Population Pyknosed Nuclei (%) [12]: 9%
- Population Tubulin-Different-Phenotype (%) [12]: 20%
- Total Cell Count [12]: 521
